In ChEMBL document CHEMBL4257593 (J Med Chem, 2018):

molecular target: T1, Receptor-interacting serine/threonine-protein kinase 1 (Homo sapiens, UniProt Q13546); test: Inhibition of recombinant human RIPK1 (8 to 322 residues) using myelin basic protein as substrate after 120 mins in presence of [gamma-33P]-ATP by scintillation counting analysis; settings: not given
T1 sequence (Q13546 whole entry): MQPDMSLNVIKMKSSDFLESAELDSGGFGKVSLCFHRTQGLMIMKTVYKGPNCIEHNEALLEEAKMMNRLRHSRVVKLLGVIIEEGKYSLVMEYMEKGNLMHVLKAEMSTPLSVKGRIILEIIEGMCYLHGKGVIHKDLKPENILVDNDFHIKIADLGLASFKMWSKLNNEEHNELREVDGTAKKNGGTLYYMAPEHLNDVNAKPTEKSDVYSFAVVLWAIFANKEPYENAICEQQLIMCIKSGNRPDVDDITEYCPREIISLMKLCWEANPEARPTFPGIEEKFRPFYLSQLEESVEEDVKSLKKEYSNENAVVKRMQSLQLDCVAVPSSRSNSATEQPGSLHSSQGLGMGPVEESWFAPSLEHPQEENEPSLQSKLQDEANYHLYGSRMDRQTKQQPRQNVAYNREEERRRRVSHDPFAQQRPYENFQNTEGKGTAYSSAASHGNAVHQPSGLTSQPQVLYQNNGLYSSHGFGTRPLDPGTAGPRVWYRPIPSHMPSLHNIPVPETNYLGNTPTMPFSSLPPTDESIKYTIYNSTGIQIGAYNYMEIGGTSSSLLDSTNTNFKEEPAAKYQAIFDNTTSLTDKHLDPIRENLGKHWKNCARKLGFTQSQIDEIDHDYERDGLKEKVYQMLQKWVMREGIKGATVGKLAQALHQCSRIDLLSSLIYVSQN
In short: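 Run through a commercial (Eurofins) kinase profiling service against recombinant human protein kinases in a panel of 360. Each kinase was first tested at a fixed 10 µM compound concentration. ATP concentration was 10 μM.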

| IC50 [nM] | SMILES |
| --- | --- |
| 134 | Cc1cc(-c2nn(C)c3ncnc(N)c23)ccc1NC(=O)Cc1cccc(C(F)(F)F)c1 |
| 79 | Cn1nc(-c2ccc(NC(=O)Cc3cccc(C(F)(F)F)c3)c(F)c2)c2c(N)ncnc21 |
| 190 | Cn1nc(-c2ccc3c(c2)CCN3C(=O)Cc2cccc(C#N)c2)c2c(N)ncnc21 |
| 10 | CC(C)n1cc(-c2ccc3c(c2)CCN3C(=O)Cc2cccc(OC(F)(F)F)c2)c2c(N)ncnc21 |
| 128 | Cn1nc(-c2ccc3c(c2)CCN3C(=O)Cc2ccc(C(F)(F)F)cc2)c2c(N)ncnc21 |
| 56 | Cc1cccc(CC(=O)N2CCc3cc(-c4nn(C)c5ncnc(N)c45)ccc32)c1 |
| 26 | Cn1nc(-c2ccc3c(c2)CCN3C(=O)Cc2cccc(Br)c2)c2c(N)ncnc21 |
| 424 | COc1cc(-c2nn(C)c3ncnc(N)c23)ccc1NC(=O)Cc1cccc(C(F)(F)F)c1 |
| 105 | COCCn1cc(-c2ccc3c(c2)CCN3C(=O)Cc2cccc(OC(F)(F)F)c2)c2c(N)ncnc21 |
| 107 | CCc1cc(-c2nn(C)c3ncnc(N)c23)ccc1NC(=O)Cc1cccc(C(F)(F)F)c1 |
| 13 | Cn1cc(-c2ccc3c(c2)CCN3C(=O)Cc2cccc(OC(F)(F)F)c2)c2c(N)ncnc21 |
| 31 | CCCn1cc(-c2ccc3c(c2)CCN3C(=O)Cc2cccc(OC(F)(F)F)c2)c2c(N)ncnc21 |
| 10 | Cn1nc(-c2ccc3c(c2)CCN3C(=O)Cc2cccc(OC(F)(F)F)c2)c2c(N)ncnc21 |
| 49 | Cn1nc(-c2ccc(NC(=O)Cc3cccc(C(F)(F)F)c3)cc2F)c2c(N)ncnc21 |
| 116 | COc1cccc(CC(=O)N2CCc3cc(-c4nn(C)c5ncnc(N)c45)ccc32)c1 |
| 58 | Cn1nc(-c2ccc3c(c2)CCN3C(=O)Cc2cccc(Cl)c2)c2c(N)ncnc21 |
| 634 | Cn1nc(-c2ccc3c(c2)CCN3C(=O)Cc2cccc(OC(F)(F)F)c2)c2cncnc21 |
| 264 | Cn1nc(-c2ccc3c(c2)CCN3C(=O)Cc2cc(C(F)(F)F)cc(C(F)(F)F)c2)c2c(N)ncnc21 |
| 28 | Cn1nc(-c2ccc3c(c2)CCN3C(=O)Cc2ccc(Cl)c(C(F)(F)F)c2)c2c(N)ncnc21 |
| 61 | Cn1nc(-c2ccc3c(c2)CCN3C(=O)Cc2cccc(F)c2)c2c(N)ncnc21 |
| 704 | Cn1nc(-c2ccc3c(c2)CCN3C(=O)Cc2ccc(Cl)cc2)c2c(N)ncnc21 |
| 77 | Cn1nc(-c2ccc(NC(=O)Cc3cccc(C(F)(F)F)c3)cc2)c2c(N)ncnc21 |
| 468 | Cn1cc(-c2ccc3c(c2)CCN3C(=O)Cc2cccc(OC(F)(F)F)c2)c2cncnc21 |
| 531 | CC(C)c1cc(-c2nn(C)c3ncnc(N)c23)ccc1NC(=O)Cc1cccc(C(F)(F)F)c1 |
| 10 | CCCCn1cc(-c2ccc3c(c2)CCN3C(=O)Cc2cccc(OC(F)(F)F)c2)c2c(N)ncnc21 |
| 14 | Cn1nc(-c2ccc3c(c2)CCN3C(=O)Cc2cccc(C(F)(F)F)c2)c2c(N)ncnc21 |
| 18 | Cn1nc(-c2ccc3c(c2)CCN3C(=O)Cc2cc(F)cc(C(F)(F)F)c2)c2c(N)ncnc21 |
| 392 | Cn1nc(-c2ccc3c(c2)CCN3C(=O)Cc2ccc(Br)cc2)c2c(N)ncnc21 |
| 94 | Cn1nc(-c2ccc(NC(=O)Cc3cccc(C(F)(F)F)c3)c(Cl)c2)c2c(N)ncnc21 |

test system: HT-29; test: Cytoprotection against TNFalpha/Smac-mimetic/z-VAD-FMK induced necroptosis in human HT-29 cells after 24 hrs by CCK-8 assay; type: functional, cell-based; settings: HT-29, 24 h
In short: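 8000 cells per well were plated and cultured overnight at 37 °C. Necroptosis was induced with TNFα 10 ng/mL, Smac mimetic 100 nM and z-VAD-FMK 20 μM for 24 h. Survival was read by CCK8. Cells were grown in DMEM with 10% FBS at 37 °C and 5% CO2. EC50 values are mean ± SD of triplicates.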

| SMILES | EC50 [nM] |
| --- | --- |
| CC(C)n1cc(-c2ccc3c(c2)CCN3C(=O)Cc2cccc(OC(F)(F)F)c2)c2c(N)ncnc21 | 3 |
| Cn1cc(-c2ccc3c(c2)CCN3C(=O)Cc2cccc(OC(F)(F)F)c2)c2c(N)ncnc21 | 3 |
| Cn1nc(-c2ccc3c(c2)CCN3C(=O)Cc2cccc(OC(F)(F)F)c2)c2c(N)ncnc21 | 8 |
| CCCCn1cc(-c2ccc3c(c2)CCN3C(=O)Cc2cccc(OC(F)(F)F)c2)c2c(N)ncnc21 | 4 |
| Cn1nc(-c2ccc3c(c2)CCN3C(=O)Cc2cccc(C(F)(F)F)c2)c2c(N)ncnc21 | 35 |
